Consider 2 compounds from ChEMBL document CHEMBL3797027, “Potent anti-proliferative actions of a non-diuretic glucosamine derivative of ethacrynic acid” (Bioorg Med Chem Lett, 2016).

Active and inactive are the calls of the source. The rule behind the calls is not given here. A value given as a limit tells only on which side of the number the result lay.

The subject of one data set is Mus musculus. Description: Toxic diuretic effect in 12 hrs fasted CD1 mouse assessed as increase in urine output at 10 mg/kg, ip measured 0 to 6 hrs post dose relative to untreated control. Type of data set: toxicity, organism-based. Conditions: in vivo. In short, it runs like this: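 Female CD-1 mice fasted 12 h, then given compound IP at 10 mg/kg in PEG/EtOH/H2O (54:14:32). Vehicle control group included. Mice were housed singly in metabolic cages with free access to water. Voided urine was collected in graduated tubes under the cages over 0–6 h and 6–24 h after injection.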

A short description of data set [1]: Cytotoxic activity against human H1299 cells assessed as inhibition of cell proliferation incubated for 72 hrs by MTT assay. Type of data set: functional, cell-based. The note with it: NCI-H1299, 72 h. In short, it runs like this: (§1)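 MTT cell survival assay. IC50 is the concentration that inhibits tumour cell proliferation by 50%, read from cell survival curves. Values are given as mean ± SD of three independent experiments.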
Background: Tetrazolium assays rely on reduction of a dye to a coloured formazan, in cell work by metabolically active cells.

Data set [2] is described as follows: Cytotoxic activity against human GBM10 cells assessed as inhibition of cell proliferation incubated for 72 hrs by MTT assay. Type of data set: functional, cell-based. Conditions: GBM10, 72 h. In short, it runs like this:
as §1

Data set [3] in a line: Cytotoxic activity against human SF188 cells assessed as inhibition of cell proliferation incubated for 72 hrs by MTT assay. The data set is classed as functional, cell-based. The note with it: SF-188, 72 h. In short, it runs like this: as §1
A short description of data set [4]: Cytotoxic activity against human SKBR3 cells assessed as inhibition of cell proliferation incubated for 72 hrs by MTT assay. The data set is classed as functional, cell-based. Conditions: SK-BR-3, 72 h. In short, it runs like this: as §1
In the next data set the test system is MDA-MB-231. In words: Cytotoxic activity against human MDA-MB-231 cells assessed as inhibition of cell proliferation incubated for 72 hrs by MTT assay. Type of data set: functional, cell-based. Put shortly:
as §1

The test system of another data set is MDA-MB-468. Description: Cytotoxic activity against human MDA-MB-468 cells assessed as inhibition of cell proliferation incubated for 72 hrs by MTT assay. The data set is classed as functional, cell-based. Conditions: MDA-MB-468, 72 h. Put shortly: as §1
A further data set relates to MCF7. In words: Cytotoxic activity against human MCF7 cells assessed as inhibition of cell proliferation incubated for 72 hrs by MTT assay. Type of data set: functional, cell-based. Conditions: MCF7, 72 h. Put shortly:
as §1

Another data set concerns HT-29. In words: Cytotoxic activity against human HT-29 cells assessed as inhibition of cell proliferation incubated for 72 hrs by MTT assay. The data set is classed as functional, cell-based. Conditions: HT-29, 72 h. Put shortly:
as §1

Data set [5] is described as follows: Cytotoxic activity against human HCT116 cells assessed as inhibition of cell proliferation incubated for 72 hrs by MTT assay. The data set is classed as functional, cell-based. Conditions: HCT-116, 72 h. In short, it runs like this: as §1
The nature of data set [6]: Cytotoxic activity against human HT1080 cells assessed as inhibition of cell proliferation incubated for 72 hrs by MTT assay. The data set is classed as functional, cell-based. Conditions: HT-1080, 72 h. Put shortly: as §1
The nature of data set [7]: Cytotoxic activity against human MCF10A cells assessed as inhibition of cell proliferation incubated for 72 hrs by MTT assay. Type of data set: cell-based. Conditions: mcf-10a. In short, it runs like this: as §1

Usually IC50 stands for the concentration needed to halve the response being measured. As to `C=C(CC)C(=O)c1ccc(OCC(=O)O)c(Cl)c1Cl` [ETHACRYNIC ACID], in the data set on Mus musculus, the “fold change (FC)” value is recorded as “<= 6”. The IC50 in [1] came to 44.3 µM; in data set [2] it was 29.9 µM; in data set [3], 31.7 µM; in data set [4] it was 34.2 µM; with MDA-MB-231 (MDA-MB-231, 72 h) it was 45.2 µM; in the data set with MDA-MB-468, 81.5 µM. Besides, the IC50 came out at 28.9 µM in the data set on MCF7, 62.4 µM with HT-29, 30.2 µM in data set [5] and 54.5 µM in [6].
Turning to `N[C@H]1C(O)O[C@H](CO)[C@@H](O)[C@@H]1O` (stereo partly drawn) [GLUCOSAMINE], in the data set with MDA-MB-231, the “growth inhibition (GI)” value was “inactive”. Further, the Activity result in data set [7] is “Non-toxic”.
